Assay results: ChEMBL document CHEMBL3102698, “New highly toxic bile acids derived from deoxycholic acid, chenodeoxycholic acid and lithocholic acid” (Bioorg Med Chem, 2014)
The source made the active and inactive calls. No cut-off for these calls is given here.

Key:
Caco-2 [1] = assay: Cytotoxicity against human Caco2 cells assessed as cell viability at 10 uM after 24 hrs by MTT assay in presence of antioxidant N-acetyl cysteine; assay type: functional, cell-based
Summary of the method: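 MTT viability run on Caco-2 with and without 1 mM N-acetyl cysteine co-incubation. Compounds at 10 µM, natural bile acids at 100 µM, 24 h serum-free after 1 h serum starvation. MTT 0.5 mg/mL for 3 h at 37 °C, then DMSO solubilisation and OD at 540 nm, expressed as % of untreated; n = 3.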

Caco-2 [2] = assay: Induction of ROS production in human Caco2 cells at 10 uM after 0.5 to 24 hrs by 2',7'-dichlorfluorescein-diacetate staining-based fluorescence assay; assay type: functional, cell-based
Summary of the method: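 Caco-2 at 70-80% confluence exposed in serum-free medium for 30 min or 24 h (compounds 10 µM, natural bile acids 100 µM). Medium then replaced with 100 µM 2',7'-dichlorofluorescein diacetate for 30 min at 37 °C, cells washed with PBS, fluorescence read at ex 490/em 530 nm. Signal expressed relative to vehicle and corrected for MTT viability; n = 3.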

[3] = Cytotoxicity against human HT1080 cells assessed as cell viability after 24 hrs by MTT assay; assay type: functional, cell-based; conditions: HT-1080, 24 h
Summary of the method: (§1)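 Cells grown to 70% confluence (Caco-2 seeded 8 × 10^3/well, HT1080 12 × 10^4/well), serum-starved 1 h, then exposed 24 h serum-free to 0.1-1000 µM (DMSO ≤0.5%). MTT 0.5 mg/mL added for 3 h at 37 °C; formazan dissolved in DMSO, OD read at 540 nm. Viability taken as % of untreated OD. IC50 fitted from eight concentration levels, at least three experiments in triplicate.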

Caco-2 [4] = assay: Cytotoxicity against human Caco2 cells assessed as cell viability after 24 hrs by MTT assay; assay type: functional, cell-based; conditions: Caco-2, 24 h; summary of the method: as §1
Caco-2 [5] = assay: Induction of apoptosis in human Caco2 cells at 3.125 to 100 uM after 24 hrs by annexin V-FITC/propidium iodide staining-based flow cytometric analysis; assay type: functional, cell-based
Summary of the method: (§2)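 Caco-2 or HT1080 grown to 80% confluence, then treated 24 h in serum-free medium (vehicle controls run in parallel) at seven concentrations. Cells collected, washed and resuspended in binding buffer, stained with annexin V-FITC plus propidium iodide for 15 min at rt in the dark, and analysed within 5 min. Quadrants scored: annexin+/PI− early apoptotic, double-positive late apoptotic, PI+ only dead.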

HT-1080 [6] = assay: Induction of apoptosis in human HT1080 cells at 3.125 to 100 uM after 24 hrs by annexin V-FITC/propidium iodide staining-based flow cytometric analysis; assay type: functional, cell-based; summary of the method: as §2
Caco-2 [7] = assay: Cytotoxicity against human Caco2 cells assessed as cell viability at 50 uM after 24 hrs by MTT assay relative to control; assay type: functional; conditions: Caco-2, 24 h, read-out: Activity
[8] = Cytotoxicity against human HET-1A cells; assay type: cell-based
Caco-2 [9] = assay: Induction of necrosis in human Caco2 cells up to 500 uM after 24 hrs by annexin V-FITC/propidium iodide staining-based flow cytometric analysis; assay type: functional, cell-based
Summary of the method: (§3)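 Cells grown to 80% confluence, exposed 24 h in serum-free medium, with vehicle-only controls. Harvested cells washed and resuspended in binding buffer, then stained with annexin V-FITC and propidium iodide 15 min at rt in the dark. Read by flow cytometry within 5 min. Annexin V−/PI+ cells scored necrotic and annexin V+ cells apoptotic; quadrant percentages reported.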

HT-1080 [10] = assay: Induction of necrosis in human HT1080 cells up to 500 uM after 24 hrs by annexin V-FITC/propidium iodide staining-based flow cytometric analysis; assay type: functional, cell-based; summary of the method: as §3
Caco-2 [11] = assay: Induction of necrosis in human Caco2 cells at 50 to 100 uM after 24 hrs by annexin V-FITC/propidium iodide staining-based flow cytometric analysis; assay type: functional, cell-based; summary of the method: as §3
Caco-2 [12] = assay: Cytotoxicity against human Caco2 cells assessed as cell viability at 100 uM after 24 hrs by MTT assay in presence of antioxidant N-acetyl cysteine; assay type: functional, cell-based
Summary of the method: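 Caco-2 grown to 70% confluence, serum-starved 1 h, then treated 24 h serum-free with compound plus 1 mM NAC; DMSO vehicle at most 0.5%. MTT 0.5 mg/mL for 3 h at 37 °C, formazan dissolved in DMSO, OD 540 nm. Viability expressed as % of untreated cells; n = 3.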

HT-1080 [13] = assay: Induction of necrosis in human HT1080 cells at 50 to 100 uM after 24 hrs by annexin V-FITC/propidium iodide staining-based flow cytometric analysis; assay type: functional, cell-based; summary of the method: as §3
HT-1080 [14] = assay: Induction of necrosis in human HT1080 cells at 3.125 to 100 uM after 24 hrs by annexin V-FITC/propidium iodide staining-based flow cytometric analysis; assay type: functional, cell-based; summary of the method: as §2

SMILES | IC50 [3] | IC50 (Caco-2 [4]) | other results
C[C@H](CCC(=O)NC1CC1)[C@H]1CC[C@H]2[C@@H]3[C@H](O)C[C@@H]4C[C@@H](N=[N+]=[N-])CC[C@]4(C)[C@H]3CC[C@]12C | 3.2 µM | 7.6 µM | Activity (Caco-2 [1]): inactive; Activity (Caco-2 [2]): Active
C[C@H](CCC(=O)NCc1ccccc1)[C@H]1CC[C@H]2[C@@H]3CC[C@@H]4C[C@@H](N=[N+]=[N-])CC[C@]4(C)[C@H]3CC[C@]12C | > 100 µM | > 100 µM | 
C[C@H](CCC(=O)NC1CCCCC1)[C@H]1CC[C@H]2[C@@H]3CC[C@@H]4C[C@@H](N=[N+]=[N-])CC[C@]4(C)[C@H]3C[C@H](O)[C@]12C | > 100 µM | > 1000 µM | 
C[C@H](CCC(N)=O)[C@H]1CC[C@H]2[C@@H]3[C@H](O)C[C@@H]4C[C@@H](N=[N+]=[N-])CC[C@]4(C)[C@H]3CC[C@]12C | 6.9 µM | 9.8 µM | Activity (Caco-2 [1]): inactive; Activity (Caco-2 [2]): Active
C[C@H](CCC(=O)O)[C@H]1CC[C@H]2[C@@H]3CC[C@@H]4C[C@@H](N=[N+]=[N-])CC[C@]4(C)[C@H]3CC[C@]12C | 21.3 µM | > 250 µM | Activity (Caco-2 [5]): Active; Activity (HT-1080 [6]): Active
CCCNC(=O)CC[C@@H](C)[C@H]1CC[C@H]2[C@@H]3CC[C@@H]4C[C@@H](N=[N+]=[N-])CC[C@]4(C)[C@H]3CC[C@]12C | > 200 µM | > 1000 µM | 
CCCNC(=O)CC[C@@H](C)[C@H]1CC[C@H]2[C@@H]3CC[C@@H]4C[C@@H](N=[N+]=[N-])CC[C@]4(C)[C@H]3C[C@H](O)[C@]12C | 6.3 µM |  | Activity (Caco-2 [2]): Active; viability at 50 µM (Caco-2 [7]): 60%
C[C@H](CCC(N)=O)[C@H]1CC[C@H]2[C@@H]3CC[C@@H]4C[C@H](O)CC[C@]4(C)[C@H]3C[C@H](O)[C@]12C |  |  | EC50 [8]: 39 µM
C[C@H](CCC(=O)O)[C@H]1CC[C@H]2C3=CC[C@@H]4C[C@H](O)CC[C@]4(C)[C@H]3CC[C@]12C |  | > 100 µM | 
C[C@H](CCC(=O)O)[C@H]1CC[C@H]2[C@@H]3[C@H](O)C[C@@H]4C[C@H](O)CC[C@]4(C)[C@H]3CC[C@]12C [CHENODIOL] | 130 µM | 106 µM | Activity (Caco-2 [9]): inactive; Activity (HT-1080 [10]): inactive
C[C@H](CCC(=O)O)[C@H]1CC[C@H]2[C@@H]3CC[C@@H]4C[C@H](O)CC[C@]4(C)[C@H]3CC[C@]12C [LITHOCHOLIC ACID] | 23 µM | 56 µM | Activity (Caco-2 [11]): Active; Activity (Caco-2 [12]): inactive; Activity (HT-1080 [13]): Active
C[C@H](CCC(N)=O)[C@H]1CC[C@H]2[C@@H]3CC[C@@H]4C[C@@H](N=[N+]=[N-])CC[C@]4(C)[C@H]3C[C@H](O)[C@]12C | 3.6 µM | 10.7 µM | 
CC(=O)O[C@@H]1C[C@@H]2C[C@@H](N=[N+]=[N-])CC[C@]2(C)[C@H]2CC[C@]3(C)[C@@H]([C@H](C)CCC(=O)NC4CC4)CC[C@H]3[C@H]12 |  | 6.2 µM | 
C[C@H](CCC(=O)NC1CCCCC1)[C@H]1CC[C@H]2[C@@H]3CC[C@@H]4C[C@@H](N=[N+]=[N-])CC[C@]4(C)[C@H]3CC[C@]12C | > 1000 µM | > 1000 µM | 
C[C@H](CCC(=O)O)[C@H]1CC[C@H]2[C@@H]3[C@H](O)C[C@@H]4C[C@H](N=[N+]=[N-])CC[C@]4(C)[C@H]3CC[C@]12C | 26.2 µM | 43.7 µM | 
CC(=O)O[C@@H]1C[C@@H]2C[C@@H](N=[N+]=[N-])CC[C@]2(C)[C@H]2CC[C@]3(C)[C@@H]([C@H](C)CCC(N)=O)CC[C@H]3[C@H]12 |  | 5.5 µM | 
CC(=O)O[C@@H]1C[C@@H]2C[C@@H](N=[N+]=[N-])CC[C@]2(C)[C@H]2CC[C@]3(C)[C@@H]([C@H](C)CCC(=O)O)CC[C@H]3[C@H]12 |  | 15.6 µM | 
C[C@H](CCC(=O)NCc1ccccc1)[C@H]1CC[C@H]2[C@@H]3CC[C@@H]4C[C@@H](N=[N+]=[N-])CC[C@]4(C)[C@H]3C[C@H](O)[C@]12C | > 500 µM | > 1000 µM | Activity (Caco-2 [2]): Active
C[C@H](CCC(=O)NC1CC1)[C@H]1CC[C@H]2C3=CC[C@@H]4C[C@H](O)CC[C@]4(C)[C@H]3CC[C@]12C |  | 9.5 µM | 
C[C@H](CCC(=O)O)[C@H]1CC[C@H]2[C@@H]3CC[C@@H]4C[C@@H](N=[N+]=[N-])CC[C@]4(C)[C@H]3C[C@H](O)[C@]12C |  |  | EC50 [8]: 97 µM
C[C@H](CCC(=O)O)[C@H]1CC[C@H]2[C@@H]3[C@@H](O)C[C@@H]4C[C@H](O)CC[C@]4(C)[C@H]3CC[C@]12C |  |  | Activity (Caco-2 [12]): inactive
C[C@H](CCC(N)=O)[C@H]1CC[C@H]2[C@@H]3CC[C@@H]4C[C@@H](N=[N+]=[N-])CC[C@]4(C)[C@H]3CC[C@]12C | 13.1 µM | > 500 µM | Activity (HT-1080 [14]): Active
C[C@H](CCC(=O)NC1CC1)[C@H]1CC[C@H]2[C@@H]3CC[C@@H]4C[C@@H](N=[N+]=[N-])CC[C@]4(C)[C@H]3CC[C@]12C | > 100 µM | > 100 µM | 
C[C@H](CCC(=O)O)[C@H]1CC[C@H]2[C@@H]3[C@H](O)C[C@@H]4C[C@@H](N=[N+]=[N-])CC[C@]4(C)[C@H]3CC[C@]12C | 23.6 µM | 40.3 µM | 
C[C@H](CCC(=O)NC1CC1)[C@H]1CC[C@H]2[C@@H]3CC[C@@H]4C[C@@H](N=[N+]=[N-])CC[C@]4(C)[C@H]3C[C@H](O)[C@]12C | 1.9 µM | 6.3 µM | Activity (Caco-2 [1]): inactive; Activity (HT-1080 [6]): Active
C[C@H](CCC(N)=O)[C@H]1CC[C@H]2[C@@H]3CC[C@@H]4C[C@H](N=[N+]=[N-])CC[C@]4(C)[C@H]3C[C@H](O)[C@]12C | 10 µM | 12.6 µM | Activity (Caco-2 [1]): inactive; Activity (Caco-2 [2]): Active
C[C@H](CCC(=O)NC1CC1)[C@H]1CC[C@H]2[C@@H]3CC[C@@H]4C[C@H](N=[N+]=[N-])CC[C@]4(C)[C@H]3C[C@H](O)[C@]12C | 5.7 µM | 2.3 µM | Activity (Caco-2 [1]): inactive
C[C@H](CCC(N)=O)[C@H]1CC[C@H]2C3=CC[C@@H]4C[C@H](O)CC[C@]4(C)[C@H]3CC[C@]12C |  | > 100 µM | 
